ChEMBL document CHEMBL3576806, “Design and synthesis of novel arctigenin analogues for the amelioration of metabolic disorders” (ACS Med Chem Lett, 2015)
Active and inactive are the calls of the source. The rule behind the calls is not given here.

Assays:
L6 [1] = experiment: Increase in glucose uptake in rat L6 cells at 3 umol/L pre-treated with compound for 30 mins using 2-deoxy-D-[1,2-3H]glucose and measured after 2 hrs by liquid scintillation counting method relative to control; assay type: functional
How it was run: (§1)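 L6 myotubes exposed to compound for 2 h at 1.5, 3, 6, 12 or 24 μM; 2-deoxyglucose uptake expressed as fold over untreated control; 3 μM (−)-arctigenin run alongside as positive control; mean ± SEM of 3 independent experiments.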

L6 [2] = experiment: Increase in glucose uptake in rat L6 cells at 0.75 uM to 3 uM pre-treated with compound for 30 mins using 2-deoxy-D-[1,2-3H]glucose and measured after 2 hrs by liquid scintillation counting method; assay type: functional, cell-based
L6 [3] = experiment: Induction of depolarization of mitochondrial membrane potential in rat L6 cells incubated for 10 mins by fluorescence based assay; assay type: functional, cell-based
How it was run: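 L6 myotubes treated 10 min over a concentration series; mitochondrial membrane potential (Δψm) depolarization measured; mean ± SEM, n = 3 independent experiments.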

L6 [4] = experiment: Induction of AMPK phosphorylation in rat L6 cells at 1.5 uM incubated for 2 hrs by Western blotting method; assay type: cell-based
How it was run: (§2)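 L6 myotubes treated 2 h at the stated concentrations; phosphorylated AMPK and phosphorylated ACC detected by immunoblot.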

L6 [5] = experiment: Induction of AMPK phosphorylation in rat L6 cells at 3 uM incubated for 2 hrs by Western blotting method; assay type: cell-based; how it was run: as §2
L6 [6] = experiment: Induction of AMPK activation in rat L6 cells assessed as increase in ACC phosphorylation at 1.5 uM incubated for 2 hrs by Western blotting method; assay type: cell-based; how it was run: as §2
L6 [7] = experiment: Induction of AMPK activation in rat L6 cells assessed as increase in ACC phosphorylation at 3 uM incubated for 2 hrs by Western blotting method; assay type: cell-based; how it was run: as §2
L6 [8] = experiment: Increase in glucose uptake in rat L6 cells pre-treated with compound for 30 mins using 2-deoxy-D-[1,2-3H]glucose and measured after 2 hrs in presence of 10 uM AMPK inhibitor compound-C by liquid scintillation counting method; assay type: functional, cell-based
How it was run: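 L6 myotube 2-deoxyglucose uptake after compound exposure, tested with and without the AMPK inhibitor compound C; mean ± SEM, n = 3 independent experiments.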

L6 [9] = experiment: Induction of fatty acid oxidation in rat L6 cells at 6 uM using [9,10-3H(N)]-palmitic acid incubated for 2 hrs; assay type: functional, cell-based
How it was run: (§3)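 Fatty acid oxidation measured in L6 myotubes after compound treatment, also with compound C to block AMPK; mean ± SEM, n = 3 independent experiments.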

L6 [10] = experiment: Induction of fatty acid oxidation in rat L6 cells using [9,10-3H(N)]-palmitic acid incubated for 2 hrs in presence of AMPK inhibitor compound-C; assay type: functional, cell-based; how it was run: as §3
[11] = Tmax in ob/ob mouse at 50 mg/kg, ip measured after 0.5 to 24 hrs; assay type: ADME, organism-based; settings: in vivo
L6 [12] = experiment: Increase in glucose uptake in rat L6 cells at 1.5 uM pre-treated with compound for 30 mins using 2-deoxy-D-[1,2-3H]glucose and measured after 2 hrs by liquid scintillation counting method; assay type: functional; how it was run: as §1
L6 [13] = experiment: Increase in glucose uptake in rat L6 cells at 1.5 uM pre-treated with compound for 30 mins using 2-deoxy-D-[1,2-3H]glucose and measured after 2 hrs in presence of 3 uM (-)-arctigenin by liquid scintillation counting method; assay type: functional; how it was run: as §1
L6 [14] = experiment: Ratio of glucose uptake in rat L6 cells at 1.5 uM after 2 hrs to glucose uptake in rat L6 cells at 1.5 uM after 2 hrs in presence of 3 uM (-)-arctigenin; assay type: functional
How it was run: (§4)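 Glucose uptake in L6 myotubes after 2 h compound exposure divided by uptake with the 3 μM (−)-arctigenin positive control run in parallel.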

L6 [15] = experiment: Increase in glucose uptake in rat L6 cells at 3 uM pre-treated with compound for 30 mins using 2-deoxy-D-[1,2-3H]glucose and measured after 2 hrs by liquid scintillation counting method; assay type: functional; how it was run: as §1
L6 [16] = experiment: Increase in glucose uptake in rat L6 cells at 3 uM […] using 2-deoxy-D-[1,2-3H]glucose and measured after 2 hrs […] by liquid scintillation counting method; assay type: functional; how it was run: as §1
L6 [17] = experiment: Ratio of glucose uptake in rat L6 cells at 3 uM after 2 hrs to glucose uptake in rat L6 cells at 3 uM after 2 hrs in presence of 3 uM (-)-arctigenin; assay type: functional; how it was run: as §4
L6 [18] = experiment: Increase in glucose uptake in rat L6 cells at 6 uM pre-treated with compound for 30 mins using 2-deoxy-D-[1,2-3H]glucose and measured after 2 hrs by liquid scintillation counting method; assay type: functional; how it was run: as §1
L6 [19] = experiment: Increase in glucose uptake in rat L6 cells at 6 uM pre-treated with compound for 30 mins using 2-deoxy-D-[1,2-3H]glucose and measured after 2 hrs […] by liquid scintillation counting method; assay type: functional; how it was run: as §1
L6 [20] = experiment: Ratio of glucose uptake in rat L6 cells at 6 uM after 2 hrs to glucose uptake in rat L6 cells at 6 uM after 2 hrs in presence of 3 uM (-)-arctigenin; assay type: functional; how it was run: as §4
L6 [21] = experiment: Increase in glucose uptake in rat L6 cells at 12 uM pre-treated with compound for 30 mins using 2-deoxy-D-[1,2-3H]glucose and measured after 2 hrs by liquid scintillation counting method; assay type: functional; how it was run: as §1
L6 [22] = experiment: Increase in glucose uptake in rat L6 cells at 12 uM pre-treated with compound for 30 mins using 2-deoxy-D-[1,2-3H]glucose and measured after 2 hrs […] by liquid scintillation counting method; assay type: functional; how it was run: as §1
L6 [23] = experiment: Ratio of glucose uptake in rat L6 cells at 12 uM after 2 hrs to glucose uptake in rat L6 cells at 12 uM after 2 hrs in presence of 3 uM (-)-arctigenin; assay type: functional; how it was run: as §4
L6 [24] = experiment: Induction of AMPK phosphorylation in rat L6 cells at 6 uM incubated for 2 hrs by Western blotting method; assay type: cell-based; how it was run: as §2
L6 [25] = experiment: Induction of AMPK activation in rat L6 cells assessed as increase in ACC phosphorylation at 6 uM incubated for 2 hrs by Western blotting method; assay type: cell-based; how it was run: as §2
L6 [26] = experiment: Induction of fatty acid oxidation in rat L6 cells at 3 uM using [9,10-3H(N)]-palmitic acid incubated for 2 hrs; assay type: functional, cell-based; how it was run: as §3
[27] = Cmax in ob/ob mouse at 50 mg/kg, ip measured after 0.5 to 24 hrs; assay type: ADME, organism-based; set-up: dose 50 mg/kg, route intraperitoneal; settings: in vivo
[28] = AUC (0 to t) in ob/ob mouse at 50 mg/kg, ip measured after 0.5 to 24 hrs; assay type: ADME, organism-based; set-up: dose 50 mg/kg, time upper 24 hr, time lower 0.5 hr, route intraperitoneal; settings: in vivo
Mus musculus [29] = experiment: Reduction in respiratory exchange ratio in ob/ob mouse at 50 mg/kg, ip measured at 6 min intervals […] at 23 degC by indirect calorimetry; assay type: functional, organism-based
Mus musculus [30] = experiment: Antidiabetic activity in ob/ob mouse assessed as reduction in body weight at 50 mg/kg, ip bid for 23 days measured on day 3; assay type: functional, organism-based
How it was run: (§5)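 ob/ob mice given 50 mg/kg intraperitoneally or vehicle twice daily for 23 d; body weight and food intake recorded regularly, fed and fasting blood glucose measured throughout, serum triacylglycerol, cholesterol and NEFA measured at end of treatment; mean ± SEM, n = 6–8 mice, compared with vehicle group.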

Mus musculus [31] = experiment: Toxicity in ob/ob mouse assessed as effect on feeding behavior at 50 mg/kg, ip bid for 23 days; assay type: organism-based; settings: in vivo, 552 h; how it was run: as §5
Mus musculus [32] = experiment: Antidiabetic activity in ob/ob mouse assessed as reduction in fed glucose levels at 50 mg/kg, ip bid for 12 days; assay type: functional; set-up: scale not given: the % may be the effect or the level left; how it was run: as §5
Mus musculus [33] = experiment: Antidiabetic activity in ob/ob mouse assessed as reduction in fasting blood glucose levels at 50 mg/kg, ip bid for 12 days; assay type: functional; set-up: scale not given: the % may be the effect or the level left; how it was run: as §5
Mus musculus [34] = experiment: Antidiabetic activity in ob/ob mouse assessed as effect on serum triglyceride levels at 50 mg/kg, ip bid for 23 days; assay type: functional, organism-based; how it was run: as §5
Mus musculus [35] = experiment: Antidiabetic activity in ob/ob mouse assessed as reduction in total cholesterol levels at 50 mg/kg, ip bid for 23 days; assay type: functional; set-up: scale not given: the % may be the effect or the level left; how it was run: as §5
Mus musculus [36] = experiment: Antidiabetic activity in ob/ob mouse assessed as reduction in NEFA levels at 50 mg/kg, ip bid for 23 days; assay type: functional; set-up: scale not given: the % may be the effect or the level left; how it was run: as §5

SMILES: COc1cc(C[C@H]2C(=O)CC[C@@H]2Cc2ccc(OC)c(OC)c2)ccc1O
- fold change (FC) (L6 [1]): 2.08

SMILES: COc1cc(CC2C(=O)OCC2Cc2ccc(OC)c(OC)c2)ccc1O (racemic)
- Activity (L6 [2]): Dose-dependent effect
- fold change (FC) (L6 [1]): 1.62
- Activity (L6 [3]): Dose-dependent effect
- Activity (L6 [4]): Active
- Activity (L6 [5]): Active
- Activity (L6 [6]): Active
- Activity (L6 [7]): Active
- Activity (L6 [8]): inactive
- Activity (L6 [9]): Active
- Activity (L6 [10]): inactive
- Tmax [11]: 30 min

SMILES: COc1ccc(C[C@H]2COC(=O)[C@@H]2Cc2ccccc2O)cc1OC
- Activity (L6 [12]): 137.6%
- Activity (L6 [13]): 237.6%
- Ratio (L6 [14]): 0.579

SMILES: COc1ccc(C[C@H]2COC(=O)[C@@H]2Cc2cccc(Cl)c2)cc1OC
- Activity (L6 [15]): 114.8%
- Activity (L6 [16]): 212.4%
- Ratio (L6 [17]): 0.54

SMILES: COc1ccc(C[C@H]2COC(=O)[C@@H]2Cc2ccc(Br)cc2)cc1OC
- Activity (L6 [18]): 176%
- Activity (L6 [19]): 269.2%
- Ratio (L6 [20]): 0.654

SMILES: COc1cccc(C[C@H]2C(=O)OC[C@@H]2Cc2ccc(OC)c(OC)c2)c1
- Activity (L6 [21]): 119.2%
- Activity (L6 [22]): 211.3%
- Ratio (L6 [23]): 0.564

SMILES: COc1ccc(C[C@@H]2COC(=O)[C@H]2Cc2ccc(Cl)cc2)cc1OC
- Activity (L6 [12]): 103.1%
- Activity (L6 [13]): 208.9%
- Ratio (L6 [14]): 0.494
- Activity (L6 [4]): inactive
- Activity (L6 [5]): inactive
- Activity (L6 [24]): inactive
- Activity (L6 [6]): inactive
- Activity (L6 [7]): inactive
- Activity (L6 [25]): inactive

SMILES: COc1cccc(C[C@H]2COC(=O)[C@@H]2Cc2ccc(O)c(OC)c2)c1
- Activity (L6 [12]): 121.2%
- Activity (L6 [13]): 241%
- Ratio (L6 [14]): 0.503

SMILES: COc1ccc(C[C@H]2COC(=O)[C@@H]2Cc2ccc(OC)c(OC)c2)cc1OC
- Activity (L6 [15]): 137.1%
- Activity (L6 [16]): 237.6%
- Ratio (L6 [17]): 0.577

SMILES: COc1ccc(CC2COC(=O)C2Cc2ccc(Cl)cc2)cc1OC (racemic)
- Activity (L6 [18]): 173.7%
- Activity (L6 [19]): 185.5%
- Ratio (L6 [20]): 0.936
- Activity (L6 [3]): Dose-dependent effect
- Activity (L6 [8]): inactive
- Activity (L6 [9]): Active
- Activity (L6 [26]): Active
- Activity (L6 [10]): inactive
- Tmax [11]: 30 min
- Cmax [27]: 508 ng/mL
- AUC(0-t) [28]: 1880 ng·h/mL
- Activity (Mus musculus [29]): Active
- Activity (Mus musculus [30]): Active
- Activity (Mus musculus [31]): Non-toxic
- Activity (Mus musculus [32]): 27.7%
- Activity (Mus musculus [33]): 27.3%
- Activity (Mus musculus [34]): inactive
- Activity (Mus musculus [35]): 22.4%
- Activity (Mus musculus [36]): 10%

SMILES: COc1cc(C[C@H]2C(=O)OC[C@@H]2Cc2ccc3c(c2)OCO3)ccc1O
- Activity (L6 [12]): 131.7%
- Activity (L6 [13]): 265.3%
- Ratio (L6 [14]): 0.496

SMILES: COc1ccc(C[C@H]2COC(=O)[C@@H]2Cc2ccc(C#N)cc2)cc1OC
- Activity (L6 [15]): 136.7%
- Activity (L6 [16]): 258.7%
- Ratio (L6 [17]): 0.528

SMILES: COc1ccc(C[C@H]2C(=O)OC[C@@H]2Cc2ccc(OC)c(OC)c2)cc1O
- Activity (L6 [12]): 100.4%
- Activity (L6 [13]): 188.9%
- Ratio (L6 [14]): 0.531
